Values after ≈ are worked out from the molar mass of the structure shown.
Key:
Type in all cases: functional, organism-based
[1] = tested on: Streptococcus pneumoniae; test: Antimicrobial activity against Streptococcus pneumoniae CGMCC 1.1692
Summary of the method: (§1)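 Bacteria grown on Mueller-Hinton agar, then in broth at 37 °C for 24 h. Final suspension was 10^6 cells/mL in MHB. Samples were 10 mg/mL DMSO stocks, serially diluted and tested in triplicate. Absorbance at 595 nm was read after incubation. IC50 came from plotting inhibition rate vs concentration. MIC was the lowest concentration completely inhibiting growth.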

[2] = tested on: Staphylococcus aureus; test: Antimicrobial activity against Staphylococcus aureus ATCC 6538; summary of the method: as §1
[3] = tested on: Aspergillus fumigatus; test: Antifungal activity against Aspergillus fumigatus ATCC 10894
Summary of the method: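 A. fumigatus grown on potato dextrose agar, then in broth at 28 °C for 48 h. Final inoculum was 10^4 mycelial fragments/mL in PDB. Samples were 10 mg/mL DMSO stocks, serially diluted and tested in triplicate. A595 was read after incubation. IC50 came from the inhibition-rate vs concentration plot. MIC was the lowest concentration giving complete growth inhibition.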

[4] = tested on: Escherichia coli; test: Antimicrobial activity against Escherichia coli CGMCC 1.2340; summary of the method: as §1

Row | SMILES | IC50 [1] | IC50 [2] | IC50 [3] | IC50 [4] | MIC [3] | MIC [1] | MIC [2] | MIC [4]
1 | CCCCOC(=O)c1c(O)cc(C)cc1Oc1c(OC)cc(O)cc1C(=O)OC [BUTYL ASTERRATE] | > 50 µM | > 50 µM | > 50 µM | > 50 µM |  |  |  | 
2 | CCOC(=O)c1c(O)cc(C)cc1Oc1c(OC)cc(O)cc1C(=O)OC [ETHYL ASTERRATE] | > 50 µM | > 50 µM | > 50 µM | > 50 µM |  |  |  | 
3 | OC(Cn1cncn1)(Cn1cncn1)c1ccc(F)cc1F [FLUCONAZOLE] |  |  | 7.35 µM |  | 163 µM (≈ 50 µg/mL) |  |  | 
4 | COC(=O)c1cc(OC(=O)c2c(O)cc(C)cc2Oc2c(OC)cc(O)cc2C(=O)OC)cc(OC)c1Oc1cc(C)cc(O)c1C(=O)OC [GEOMYCIN A] | > 50 µM | > 50 µM | > 50 µM | > 50 µM |  |  |  | 
5 | COC(=O)c1cc(OC(=O)c2c(O)cc(C)cc2Oc2c(OC)cc(O)cc2C(=O)OC)cc(OC)c1Oc1cc(C)cc(O)c1C(=O)O [GEOMYCIN B] |  |  | 0.86 µM |  | 29.5 µM (≈ 20 µg/mL) |  |  | 
6 | COC(=O)C1=CC(=O)C=C(OC)[C@]12Oc1cc(C)cc(OC(=O)c3c(O)cc(C)cc3Oc3c(OC)cc(O)cc3C(=O)OC)c1C2=O [GEOMYCIN C] | 36.2 µM | 17.3 µM |  | 12.9 µM |  | 152 µM (≈ 100 µg/mL) | 75.8 µM (≈ 50.1 µg/mL) | 30.3 µM (≈ 20 µg/mL)
7 | CN[C@@H]1[C@H](O[C@H]2[C@H](O[C@H]3[C@H](O)[C@@H](O)[C@H](N=C(N)N)[C@@H](O)[C@@H]3N=C(N)N)O[C@@H](C)[C@]2(O)C=O)O[C@@H](CO)[C@H](O)[C@H]1O [STREPTOMYCIN] |  |  |  | 1.05 µM |  |  |  | 11.2 µM (≈ 6.51 µg/mL)

From ChEMBL document CHEMBL1156653, “Bioactive asterric acid derivatives from the Antarctic ascomycete fungus Geomyces sp” (J Nat Prod, 2008)
